In one assay the test system is SF-539. Description: Cytotoxicity against human CNSSF-539 cancer cell lines. The assay is classed as functional.
The next assay deals with DU-145. The assay is described as follows: Cytotoxicity against human prostate DU-145 cancer cell lines. The assay is classed as functional.
The next assay concerns HOP-62. Description: Cytotoxicity was determined in human lung HOP-62 cancer cell lines. It counts as functional.
In assay [1] the test system is Panel (Carcinoma cell lines). Description: Mean graph midpoint for growth inhibition of all human cancer cell lines. The assay is classed as functional. Set-up: unit: µM. A digest of the protocol: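 Mean graph midpoint from the NCI screen, about 55 human cancer cell lines, test range 10^-8 to 10^-4 M. Computed as the average GI50 across all lines tested, with GI50 values below or above the range set to 10^-8 M or 10^-4 M.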

For another assay, the system named is MDA-MB-435. The assay is described as follows: Cytotoxicity against human breast […] cancer cell lines. The assay is classed as functional.
Another assay relates to UACC-62. Description: Cytotoxicity against human melanoma UACC-62 cancer cell lines. The assay is classed as functional.
Another assay deals with SN12C. Description: Cytotoxicity against human renal SN12C cancer cell lines. It counts as functional.
The test system of a further assay is HCT-116. Description: Cytotoxicity against human colon HCT116 cancer cell lines. It counts as functional.
The target in assay [2] is T1, DNA topoisomerase 1 (Homo sapiens) (UniProt P11387).
T1 sequence (whole entry): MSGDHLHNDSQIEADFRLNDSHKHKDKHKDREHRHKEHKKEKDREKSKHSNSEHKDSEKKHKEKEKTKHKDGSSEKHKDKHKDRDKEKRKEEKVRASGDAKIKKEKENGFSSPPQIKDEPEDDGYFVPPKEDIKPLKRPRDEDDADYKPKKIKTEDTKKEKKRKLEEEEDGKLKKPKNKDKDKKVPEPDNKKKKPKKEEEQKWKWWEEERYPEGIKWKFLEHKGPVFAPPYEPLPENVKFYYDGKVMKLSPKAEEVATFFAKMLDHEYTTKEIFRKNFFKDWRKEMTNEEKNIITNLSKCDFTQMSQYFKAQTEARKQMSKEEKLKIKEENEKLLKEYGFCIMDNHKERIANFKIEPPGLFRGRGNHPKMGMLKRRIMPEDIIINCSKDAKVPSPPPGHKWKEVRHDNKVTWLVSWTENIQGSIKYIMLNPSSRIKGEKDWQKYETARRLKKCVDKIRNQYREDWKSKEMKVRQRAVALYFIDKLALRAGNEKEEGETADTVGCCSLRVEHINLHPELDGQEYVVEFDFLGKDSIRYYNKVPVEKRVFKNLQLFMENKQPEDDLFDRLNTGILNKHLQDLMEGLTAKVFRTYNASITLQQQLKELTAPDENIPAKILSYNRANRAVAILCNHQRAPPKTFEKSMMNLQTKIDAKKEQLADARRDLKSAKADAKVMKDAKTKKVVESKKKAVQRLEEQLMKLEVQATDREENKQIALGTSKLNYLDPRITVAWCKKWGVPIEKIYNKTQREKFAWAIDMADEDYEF
The assay is described as follows: Inhibitory activity against DNA topoisomerase I; greater activity than the parent compound 1.

The test system of another assay is OVCAR-3. Description: Cytotoxicity against human ovarian OVCAR-3 cancer cell lines. The assay is classed as functional.
In assay [3] the target is T1, DNA topoisomerase 1 (Homo sapiens). Description: Compound was tested for its inhibitory activity against DNA topoisomerase I; No activity.

One may read the GI50 as the concentration at which growth is held to half of that of the control. For the compound `COc1cc2c3c(n(C)c(=O)c2cc1OC)-c1cc2c(cc1C3=O)OCO2`, the GI50 in the assay with SF-539 amounted to 41000 nM; in the assay on DU-145, 37000 nM; in the assay on HOP-62 it was 1300 nM; in the assay on MDA-MB-435, 96000 nM; in the assay with UACC-62, 4200 nM; in the assay with SN12C, 68000 nM. Further, the GI50 with HCT-116 is 35000 nM. The compound also had an MGM in assay [1] of 20.
In the case of `COc1cc2c3c(n(CCN)c(=O)c2cc1OC)-c1cc2c(cc1C3=O)OCO2.Cl`, the concentration for 50% growth inhibition (GI50) in the assay with SF-539 is 1300 nM; with DU-145, 400 nM; with HOP-62, 580 nM; in the assay with OVCAR-3 it was 860 nM; with UACC-62, 140 nM; in the assay on SN12C it was 360 nM. Besides, the GI50 in the assay with HCT-116 turned out to be 68 nM. Further, the Activity result in [2] is on record as “greater activity than compound 1”. Also, the MGM in [1] is given as 0.34.
`COc1cc2c3c(n(CCCNCC(OC)OC)c(=O)c2cc1OC)-c1cc2c(cc1C3=O)OCO2`: the GI50 in the assay on SF-539 amounted to 6700 nM; in the assay on DU-145, 540 nM; with HOP-62 it was 450 nM; in the assay on MDA-MB-435, 10800 nM; with OVCAR-3 it was 6900 nM; in the assay with UACC-62 it was 2860 nM. For the same compound, in the assay on HCT-116, growth was halved (GI50) at 180 nM. Further, the Activity entry in assay [2] was “greater activity than compound 1”. Further, the MGM in assay [1] is listed as 2.1.
Consider `COc1cc2c3c(n(CCCN(C)C)c(=O)c2cc1OC)-c1cc2c(cc1C3=O)OCO2`, for which the GI50 was determined as 190 nM in the assay on SF-539; 140 nM with DU-145; 18 nM with HOP-62; 650 nM in the assay with MDA-MB-435; 1400 nM in the assay with OVCAR-3; 540 nM in the assay with UACC-62. Besides, the GI50 with SN12C was determined as 900 nM; in the assay with HCT-116 it was 120 nM. For the same compound, the Activity entry in assay [2] is “greater activity than compound 1”. In [1], the MGM was 0.35.
On to `COc1cc2c3c(n(CCCN(CCO)CCO)c(=O)c2cc1OC)-c1cc2c(cc1C3=O)OCO2.Cl`, for which the GI50 was < 10 nM in the assay on SF-539; < 10 nM with DU-145; < 10 nM with HOP-62; 80 nM with MDA-MB-435; 130 nM in the assay on OVCAR-3; < 10 nM in the assay with UACC-62. Besides, the GI50 with SN12C and with HCT-116 was < 10 nM each time. In assay [1], this compound displayed an MGM of 0.07.
With `COc1cc2c3c(n(CCCNCCCNCCCN)c(=O)c2cc1OC)-c1cc2c(cc1C3=O)OCO2.Cl.Cl.Cl`, the GI50 in the assay on SF-539 was > 100000 nM; in the assay on DU-145, > 100000 nM; with MDA-MB-435, 68000 nM; in the assay with OVCAR-3 it was 880 nM; with UACC-62 it was 44000 nM; in the assay on SN12C, 33000 nM. For the same compound, the GI50 in the assay with HCT-116 was determined as 43000 nM. In assay [1], this compound showed an MGM of 59.
For the compound `COc1cc2c3c(n(CCCNCCNCCN)c(=O)c2cc1OC)-c1cc2c(cc1C3=O)OCO2.Cl.Cl.Cl`, the GI50 came out at 550 nM in the assay on SF-539; 1200 nM in the assay with DU-145; 2800 nM in the assay on HOP-62; 2700 nM in the assay on MDA-MB-435; 1700 nM with OVCAR-3; 2600 nM in the assay on UACC-62. For the same compound, the GI50 worked out at 2500 nM in the assay with SN12C and 900 nM in the assay with HCT-116. Also, the Activity result in assay [2] is recorded as “greater activity than compound 1”. The MGM in assay [1] is reported as 2.4.
In the case of `COc1cc2c3c(n(CCCNCCNCCCN)c(=O)c2cc1OC)-c1cc2c(cc1C3=O)OCO2.Cl.Cl.Cl`, the GI50 came to 8600 nM in the assay on SF-539; 4600 nM with DU-145; 2900 nM in the assay on HOP-62; 3400 nM in the assay with MDA-MB-435; 8100 nM in the assay with OVCAR-3; 1900 nM with UACC-62. Also, the GI50 in the assay with SN12C worked out at 1700 nM; in the assay on HCT-116, 1300 nM. In [1], the MGM amounted to 3.
Turning to `C[C@@]1(O)C(=O)OCc2c1cc1n(c2=O)Cc2cc3ccccc3nc2-1`, the GI50 was < 10 nM in the assay on SF-539; < 10 nM in the assay on DU-145; < 10 nM in the assay on HOP-62; 40 nM with MDA-MB-435; 220 nM in the assay on OVCAR-3; < 10 nM in the assay on UACC-62. Besides, the figures for the GI50 in the assay on SN12C and with HCT-116 were 20 nM and 30 nM, respectively. In addition, the Activity entry in [2] is listed as “greater activity than compound 1”. Besides, the MGM in [1] is reported as 0.04.
For the compound `COc1cc2c3c(n(CCCNCCN)c(=O)c2cc1OC)-c1cc2c(cc1C3=O)OCO2.Cl.Cl`, the GI50 with SF-539 is 430 nM; in the assay on DU-145 it was 720 nM; in the assay with HOP-62, 380 nM; in the assay with MDA-MB-435 it was 1600 nM; with OVCAR-3, 700 nM; in the assay with UACC-62 it was 650 nM. For the same compound, the GI50 stood at 370 nM in the assay on SN12C and 560 nM in the assay with HCT-116. Moreover, the Activity entry in assay [2] is on record as “greater activity than compound 1”. In assay [1], this compound registered an MGM of 0.88.
For the compound `COc1cc2c3c(n(CCN(C)C)c(=O)c2cc1OC)-c1cc2c(cc1C3=O)OCO2.O=CO`, the GI50 was determined as 900 nM with SF-539; 1900 nM in the assay with DU-145; 1100 nM in the assay on HOP-62; 6100 nM in the assay on MDA-MB-435; 10000 nM with OVCAR-3; 1200 nM in the assay with UACC-62. The GI50 in the assay with SN12C came to 4400 nM; with HCT-116 it was 660 nM. In assay [1], this compound came in with an MGM of 3.1.
For the compound `COc1cc2c3c(n(CCCNCCCNCCN)c(=O)c2cc1OC)-c1cc2c(cc1C3=O)OCO2.Cl.Cl.Cl`, the GI50 in the assay on SF-539 amounted to 38000 nM; with DU-145, 52000 nM; in the assay with MDA-MB-435 it was 38000 nM; in the assay with OVCAR-3, 20000 nM; with UACC-62 it was 37000 nM; in the assay with SN12C, 20000 nM. The GI50 with HCT-116 stood at 23000 nM. For the same compound, the Activity entry in assay [2] is listed as “greater activity than compound 1”. In assay [1], this compound registered an MGM of 41.
For `COc1cc2c3c(n(CCCNCCCN)c(=O)c2cc1OC)-c1cc2c(cc1C3=O)OCO2`, the GI50 worked out at 1200 nM in the assay with SF-539; 3100 nM in the assay on DU-145; 1600 nM in the assay with HOP-62; 2500 nM in the assay on MDA-MB-435; 3100 nM in the assay with OVCAR-3; 3400 nM with UACC-62. Also, the GI50 in the assay with SN12C is 2300 nM; in the assay on HCT-116, 1300 nM. In addition, in assay [2], the Activity entry is “greater activity than compound 1”. In assay [1], this compound had an MGM of 3.2.
`COc1cc2c3c(n(CCCNCCCNCCCNCCCN)c(=O)c2cc1OC)-c1cc2c(cc1C3=O)OCO2.Cl.Cl.Cl.Cl`: the Activity entry in [3] was “No activity”. The GI50 is 1400 nM with DU-145; 3000 nM in the assay on HOP-62; 1400 nM in the assay with MDA-MB-435; 1600 nM in the assay with OVCAR-3; 1700 nM in the assay on UACC-62; 1600 nM with SN12C. It took 1500 nM to inhibit growth in the assay with HCT-116 by half (GI50). This compound also returned an MGM in [1] of 2.
For `COc1cc2c3c(n(CCCOC(=O)C(F)(F)F)c(=O)c2cc1OC)-c1cc2c(cc1C3=O)OCO2`, the GI50 in the assay on SF-539 was < 10 nM; in the assay with DU-145, 660 nM; with HOP-62, < 10 nM; in the assay on MDA-MB-435, 30 nM; with OVCAR-3, 70 nM; with UACC-62 it was < 10 nM. For the same compound, the values for the GI50 in the assay with SN12C and in the assay on HCT-116 were < 10 nM and 18 nM, respectively. The Activity result in assay [2] was “greater activity than compound 1”. Further, the MGM in assay [1] is listed as 0.15.

The values are drawn from ChEMBL document CHEMBL1145941, “Design, synthesis, and biological evaluation of indenoisoquinoline topoisomerase I inhibitors featuring polyamine side chains on the lactam nitrogen” (2003).
